This note sets out measurements from ChEMBL document CHEMBL4715918, “Syntheses and evaluation of acridone-naphthalimide derivatives for regulating oncogene PDGFR-β expression” (Bioorg Med Chem, 2021).

Some results are limits rather than exact numbers.

The subject of series [1] is MCF7. Put plainly: Induction apoptosis in human MCF7 cells assessed as viable cells at 2.5 uM incubated for 24 hrs by Annexin-FTTC/PI staining based flow cytometric analysis (reference value: 99.7%). In kind it is functional. Conditions: read-out: Activity.
Series [2] concerns MCF7. As to the kind of experiment: Antitumour activity against human MCF7 cells xenografted in nude BALB/c mouse assessed as tumour growth inhibition at 2.5 mg/kg, ip administered for 34 days relative to control. The class given is functional. Conditions: 816 h, time 34 day, read-out: TGI. For orientation: A xenograft is tissue or cells of one species grown in another, often human tumour cells in immunodeficient mice.

The test system of series [3] is MCF7. Put plainly: Binding affinity to wild type PDGFRbeta promoter (unknown origin) in human MCF7 cells assessed as down regulation of PDGFRbeta expression at 1.25 to 20 uM after 12 hrs. Conditions: dose 1.25-20 µM.
In series [4] the test system is Quadruplex DNA. As to the kind of experiment: Binding affinity to 5'-FAM-GGGAGAAGGGGGGGCGGCGGGGCAGGGAGGGTGGAC-TAMRA-3' G4-quadruplex DNA (unknown origin) assessed as stabilization G4-quadruplex structure by measuring increase in I585/I518 ratio by FRET assay. The class given is nucleic-acid assay. Particulars: dose 2-10 equiv. An outline of the steps: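 FRET probe dual-labelled FAM/TAMRA, annealed, 10 µM in 10 mM Tris-HCl pH 7.4 with 10 mM KCl; compound added in equal volume. Emission 500–700 nm recorded, corrected for compound signal in the same buffer; I585/I518 ratio compared.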

Series [5] deals with MCF7. As to the kind of experiment: Induction apoptosis in human MCF7 cells assessed as early apoptotic cells at 2.5 uM incubated for 24 hrs by Annexin-FTTC/PI staining based flow cytometric analysis (reference value: 0.28%). The class given is functional. (In general: In flow cytometry, cells or beads pass a laser one at a time.)
The subject of series [6] is MCF7. As to the kind of experiment: Antitumour activity against human MCF7 cells xenografted in nude BALB/c mouse assessed as tumour volume at 10 mg/kg, ip administered for 34 days (reference value: 1530 mm3). The class given is functional. Particulars: time 34 day.
Series [7] in a line: Toxicity in nude BALB/c mouse xenografted with human MCF7 cells assessed as spleen weight at 2.5 to 10 mg/kg, ip administered for 34 days. Conditions: in vivo, 816 h, dose 2.5-10 mg/kg, time 34 day. The class given is organism-based. An outline of the steps: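 Nude BALB/c females bearing subcutaneous MCF-7 xenografts were dosed ip once daily for 34 days at 2.5, 5.0 or 10 mg/kg, with saline vehicle (100 µL) as control. Body weight was recorded every 2 days. After euthanasia by cervical dislocation, heart, liver, spleen and kidney were removed and weighed.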

Series [8] relates to MCF7. Put plainly: Antitumour activity against human MCF7 cells xenografted in nude BALB/c mouse assessed as tumour growth inhibition at 10 mg/kg, ip administered for 34 days relative to control. In kind it is functional. Particulars: 816 h, time 34 day, read-out: TGI.
Series [9] in a line: Binding affinity to 5'-FAM-GCGTCCACCCTCCCTGCCCCGCCGCCCCCCCTTCTCCCAGC-TAMRA-3' i-motif DNA (unknown origin) assessed as unfolding i-motif structure by measuring reduction in I585/I518 ratio by FRET assay. Particulars: dose 2-10 equiv. An outline of the steps: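 FRET probe: i-motif oligonucleotide dual-labelled with FAM donor and TAMRA acceptor, 10 µM in 30 mM BPES buffer with 1 mM EDTA, KCl, thermally annealed. Compound was added in equal volume at increasing concentrations. Emission was scanned 500–700 nm and corrected for the compound's own signal. Read-out was the I585/I518 ratio, with the titration run at pH 6.2.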

Series [10] is described as follows: Binding affinity to 5'-biotin-d [GCGTCCACCCTCCCTGCCCCGCCGCCCCCCCITCTCCCAGC]-3' i-motif DNA (unknown origin) by surface plasmon resonance assay. In outline:
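SPR: biotinylated oligomers were captured on a neutravidin chip at ~1000 RU, with a blank reference cell. Running buffer was 20 mM MES pH 5.5, 100 mM KCl, 0.05% Tween-20 for the i-motif, or 50 mM Tris-HCl pH 7.4, 100 mM KCl for the G-quadruplex. Ligand was injected at 0–10 μM (six concentrations), with 200 s association and 300 s dissociation at 25 °C.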
A general note: SPR reads the build-up and loss of mass on a sensor chip optically.

Series [11] deals with HEK293. As to the kind of experiment: Cytotoxicity against HEK293 cells assessed as reduction in cell viability after 48 hrs by MTT assay. Particulars: Homo sapiens, HEK293, 48 h. The class given is cell-based. In outline:
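MTT assay: cells seeded at 5.0 × 10³/well, grown 12 h, then exposed to graded compound concentrations for 48 h at 37 °C/5% CO2. 2.5 mg/mL MTT was added for 4 h, formazan dissolved in DMSO, and absorbance read at 570 nm. Each dose in triplicate; IC50 from percent survival versus negative control.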

The subject of series [12] is MCF7. As to the kind of experiment: Induction apoptosis in human MCF7 cells incubated for 24 hrs by Annexin-FTTC/PI staining based flow cytometric analysis. Particulars: dose 1.25-5 µM. The class given is functional, cell-based.
Series [13] relates to MCF7. As to the kind of experiment: Antitumour activity against human MCF7 cells xenografted in nude BALB/c mouse assessed as tumour growth inhibition at 5 mg/kg, ip administered for 34 days relative to control. The class given is functional. Conditions: 816 h, time 34 day, read-out: TGI.
The test system of series [14] is MCF7. Put plainly: Antiinvasive activity in human MCF7 cells assessed as reduction in cell migration by microscopic method. The class given is functional, cell-based. Particulars: dose […], time 24-48 hrs. An outline of the steps: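 Scratch assay: MCF-7 seeded 300,000 cells/well, grown 24 h at 37 °C/5% CO2, then a cross-shaped scrape was made through the monolayer with a pipet tip. Cells were exposed to 5, 2.5, 1.25, 0.625, 0.3125 μM compound or DMSO control. Wounded areas were photographed by microscopy at 0, 24 and 48 h.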

Series [15] can be described thus: Binding affinity to 5'-biotin-d [GCGTCCACCCTCCCTGCCCCGCCGCCCCCCCITCTCCCAGC]-3' i-motif DNA (unknown origin) assessed as change in melting temperature at 10 uM by CD spectroscopy. In outline: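 Oligomer 2 µM in BPES buffer pH 5.5, heated to 95 °C for 5 min, cooled slowly and held at 4 °C overnight. Ligand 10 µM. CD ellipticity followed at 288 nm from 25–95 °C (1 mm cuvette); Tm derived, ΔTm against DNA alone.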

Series [16] has as its system MCF7. Put plainly: Induction apoptosis in human MCF7 cells assessed as viable cells at 1.25 uM incubated for 24 hrs by Annexin-FTTC/PI staining based flow cytometric analysis (reference value: 99.7%). The class given is functional. Particulars: read-out: Activity.
Series [17] is described as follows: Binding affinity to 5'-biotin-d [GCGTCCACCCTCCCTGCCCCGCCGCCCCCCCITCTCCCAGC]-3' i-motif DNA (unknown origin) assessed as decrease in positive peak by CD spectroscopy. Conditions: dose 2-10 equiv. An outline of the steps:
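CD spectra: oligomers at 2 μM final, in BPES pH 5.5 (i-motif) or Tris-HCl pH 7.4 (G-quadruplex). Samples were annealed (95 °C 5 min, slow cool, 4 °C overnight), then titrated with increasing compound. Spectra were recorded at 25 °C over 230–330 nm in a 1 mm cuvette, buffer-subtracted, averaged and smoothed.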

Series [18] has as its system MCF7. Put plainly: Induction apoptosis in human MCF7 cells assessed as late apoptotic cells at 1.25 uM incubated for 24 hrs by Annexin-FTTC/PI staining based flow cytometric analysis (reference value: 0%). In kind it is functional.
Series [19] concerns MCF7. Put plainly: Cytotoxicity against human MCF7 cells assessed as reduction in cell viability after 48 hrs by xcCELLigence RTCA analysis. The class given is functional, cell-based. Particulars: MCF7, 48 h. In outline:
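xCELLigence RTCA: MCF-7 cells were cultured on E-plates about 16 h, then treated with 0.625, 1.25, 2.5 μM compound or DMSO. Impedance was monitored for 90 h.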

`Cc1ccc2c(c1)c(=O)c1cc(C(=O)NCCCN(C)CCCN3C(=O)c4cccc5c(N6CCN(C)CC6)ccc(c45)C3=O)ccc1n2-c1ccc(C(=O)NCCCN(C)CCCN2C(=O)c3cccc4c(N5CCN(C)CC5)ccc(c34)C2=O)cc1`: the viability at 2.5 µM in series [1] is 71.4%. Further, the inhibition in vivo at 2.5 mg/kg in series [2] is 34.9%. Moreover, the Activity entry in series [3] is “Dose-dependent effect”; in [4] it was “Dose-dependent effect”; in [5], 26.1%; in [6] it was 640.2 mm3; in [7], “Non-Toxic”; in series [9] it was “Dose-dependent effect”. For the same compound, the Activity entry in series [12] was “Dose-dependent effect”; in [14], “Dose-dependent effect”; in [17], “Dose-dependent effect”; in series [18] it was 0.8%. Moreover, in series [8], the inhibition in vivo at 10 mg/kg stood at 56.5%. The affinity in [10], expressed as Kd, was 3.12 µM. Besides, the results for the IC50 in series [11] and in series [19] were > 50 µM and 2740 nM, respectively. Besides, the inhibition in vivo at 5 mg/kg in series [13] was 47.6%. Besides, in series [15], the ΔTm is -16.7 °C. Moreover, the viability at 1.25 µM in series [16] came out at 91.4%.

Usually Kd stands for the free concentration of one partner at which half of the binding sites on the other are occupied at equilibrium, for simple one-to-one binding. Low readings indicate higher affinity, high ones lower affinity. As usually defined, the IC50 is the point on the concentration scale where inhibition reaches its midpoint. What is called ΔTm is the change in melting temperature against a reference sample.
